{
  "source": "ChEMBL document CHEMBL4765342",
  "about": "“Substituted benzothiophene and benzofuran derivatives as a novel class of bone morphogenetic Protein-2 upregulators: Synthesis, anti-osteoporosis efficacies in ovariectomized rats and a zebrafish model, and ADME properties” (Eur J Med Chem, 2020)",
  "key": {"[1]": {"assay": "Toxicity in Kunming mouse assessed as organism death administered orally for 3 days and observed for 17 days starting from drug administration", "details": "in vivo, po, 408 h, time 17 day"}, "[2]": {"assay": "AUC (0 to t) in Sprague-Dawley rat at 2 mg/kg, iv by LC-MS/MS analysis", "format": "ADME, organism-based", "design": "dose 2 mg/kg", "details": "in vivo", "how_it_was_run": "(§1)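 The acid metabolite of the parent ester was dosed directly to Sprague-Dawley rats, iv or intragastrically (n=3). Plasma (50 µL) was spiked with 5 µL DMSO, extracted with 300 µL acetonitrile containing 50 ng/mL diclofenac internal standard, then vortexed and centrifuged at 4 °C. Supernatant was quantified by LC/MS/MS against plasma calibration standards and QCs. AUC came from noncompartmental analysis.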"}, "[3]": {"assay": "Toxicity in BALB/c mouse assessed as effect on hair at 50 to 100 mg/kg, ig administered for 14 days", "format": "organism-based", "details": "in vivo, po, 336 h, dose 50-100 mg/kg, time 14 day", "how_it_was_run": "(§2)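 BALB/c mice, 10 per group, gavaged daily for 14 days at 50 or 100 mg/kg; blank control group included. Hair, behaviour and neurological signs (fremitus, convulsion, spasm, gait disturbance) were observed. At day 14, mice were weighed and given routine blood tests and serum biochemistry (ALT, AST, urea, creatinine; n = 10). Liver and kidney were examined on paraffin-embedded histology sections.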"}, "[4]": {"assay": "AUC (0 to infinity) in Sprague-Dawley rat at 2 mg/kg, iv by LC-MS/MS analysis", "format": "ADME, organism-based", "design": "route intravenous, time infinity, dose 2 mg/kg", "details": "in vivo", "how_it_was_run": "as §1"}, "Cytochrome P450 1A2": {"molecular_target": "T1, Cytochrome P450 1A2 (Homo sapiens, UniProt P05177)", "T1 sequence (P05177 whole entry)": "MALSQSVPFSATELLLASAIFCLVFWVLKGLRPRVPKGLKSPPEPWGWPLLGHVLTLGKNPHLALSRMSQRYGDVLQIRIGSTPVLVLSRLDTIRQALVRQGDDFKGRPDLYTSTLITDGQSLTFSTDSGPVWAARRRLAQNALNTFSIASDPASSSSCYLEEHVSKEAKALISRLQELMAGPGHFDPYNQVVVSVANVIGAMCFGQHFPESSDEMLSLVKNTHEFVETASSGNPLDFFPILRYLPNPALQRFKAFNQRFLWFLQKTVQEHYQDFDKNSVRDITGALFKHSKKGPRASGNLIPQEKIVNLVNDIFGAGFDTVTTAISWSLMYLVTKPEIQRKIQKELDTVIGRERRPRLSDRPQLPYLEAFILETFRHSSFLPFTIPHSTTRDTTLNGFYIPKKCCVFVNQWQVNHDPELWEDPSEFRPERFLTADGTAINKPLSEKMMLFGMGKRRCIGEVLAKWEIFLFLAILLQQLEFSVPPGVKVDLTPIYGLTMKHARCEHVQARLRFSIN", "assay": "Inhibition of CYP1A2 in human liver microsomes using phenacetin as substrate incubated for 5 mins followed by NADPH addition and measured after 20 mins by LC-MS/MS analysis", "format": "ADME", "how_it_was_run": "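Human liver microsomes at 0.2 mg/mL mixed with probe substrates, preincubated 5 min at 37 °C. Reaction started with NADPH and run 20 min at 37 °C in a shaking bath. Quenched, held at -20 °C for 1 h, centrifuged, and the supernatant analysed by LC/MS/MS. Assay validated with specific inhibitors for each isoform.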"}, "[5]": {"assay": "Hepatotoxicity in BALB/c mouse assessed as effect on serum ALT level at 50 to 100 mg/kg, ig administered for 14 days", "format": "toxicity, organism-based", "details": "in vivo, po, 336 h, dose 50-100 mg/kg, time 14 day", "how_it_was_run": "as §2"}, "[6]": {"assay": "MRT in Sprague-Dawley rat at 2 mg/kg, iv by LC-MS/MS analysis", "format": "ADME, organism-based", "details": "in vivo", "how_it_was_run": "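SD rats dosed iv or intragastrically. Plasma (50 µL) was mixed with diclofenac internal standard (50 ng/mL, 300 µL), vortexed, centrifuged at 4 °C, and the supernatant analysed by LC/MS/MS against spiked standard and QC curves. Noncompartmental parameters calculated; mean ± SD, n = 3 (bioavailability excepted).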"}, "[7]": {"assay": "Apparent permeability across apical to basolateral side in human Caco-2 cells at 10 uM incubated for 2 hrs LC-MS/MS analysis", "format": "ADME, cell-based", "details": "Caco-2", "how_it_was_run": "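Caco-2 monolayers, apical to basolateral direction. Plates preincubated 30 min at 37 °C, then exposed to 10 µM compound for 2 h at 37 °C without shaking. Donor and receiver samples were quenched, centrifuged and measured by LC/MS/MS, in duplicate. Papp calculated from receiver concentration, area and time. Monolayer integrity checked by TEER and by Lucifer yellow leakage (30 min, 37 °C, ex 485/em 530 nm).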"}},
  "data": [
    {"smiles": "COc1ccc2cc(C(=O)NCCN(C)C)oc2c1.CS(=O)(=O)O", "values": [
      {"measurement": "LD50", "setting": "[1]", "result": "> 500", "unit": "mg/kg/day"},
      {"measurement": "AUC(0-t)", "setting": "[2]", "result": 59.5, "unit": "ng·h/mL"},
      {"measurement": "Activity", "setting": "[3]", "result": "Non-Toxic"},
      {"measurement": "AUC(0-inf)", "setting": "[4]", "result": 69, "unit": "ng·h/mL"},
      {"measurement": "IC50", "setting": "Cytochrome P450 1A2", "result": "> 10", "unit": "µM"},
      {"measurement": "Activity", "setting": "[5]", "result": "Non-Toxic"},
      {"measurement": "MRT", "setting": "[6]", "result": 2.85, "unit": "h"},
      {"measurement": "Papp A→B at 2 h, 10 µM", "setting": "[7]", "result": 9.34, "unit": "×10⁻⁶ cm/s"}
    ]}
  ]
}
